In ChEMBL document CHEMBL1154436, “Synthesis, pharmacological activity and hydrolytic behavior of ethylenediamine and benzathine conjugates of ibuprofen” (Eur J Med Chem, 2008):

Key:
[1] = tested on: Mus musculus; assay: Analgesic activity in Swiss albino mouse assessed as protection against acetic acid-induced writhing at 20 mg/kg, po administered 3 hrs mins before acetic acid challenge relative to control; assay type: functional
Outline: (§1)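 Mice, four groups of six: vehicle control 5 ml/kg, or test drug as a homogeneous suspension in 0.5% w/v aqueous sodium CMC (stocks 1, 1.05, 1.49 mg/ml), 0.5–0.6 ml orally, doses molecularly equivalent to ibuprofen 20 mg/kg. Acetic acid given i.p. at 1 ml/100 g body weight. Writhings counted over 10 min. Protection % = 100 − (test/control writhings × 100). Mean ± S.E.M.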

[2] = tested on: Rattus norvegicus; assay: Antiinflammatory activity in Wistar rat assessed as inhibition of carrageenan-induced paw edema at 20 mg/kg, po administered 30 mins before carrageenan challenge measured 3 hrs after post drug dose; assay type: functional
Outline: (§2)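 Wistar rats (150–200 g), four groups of six. Drug given orally, 0.75–1.0 ml of a suspension in 0.5% w/v sodium CMC (stocks 4, 4.23, 5.99 mg/ml), dose molecularly equivalent to ibuprofen 20 mg/kg. Control group received no drug. Carrageenan 1%, 0.1 ml, injected subplantar into the left hind paw 30 min after dosing. Paw volume measured before and after treatment. Inhibition % = [(Vt−V0)control − (Vt−V0)treated]/(Vt−V0)control × 100. One-way ANOVA versus control.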

[3] = tested on: Rattus norvegicus; assay: Antiinflammatory activity in Wistar rat assessed as inhibition of carrageenan-induced paw edema at 20 mg/kg, po administered 30 mins before carrageenan challenge measured 24 hrs after post drug dose; assay type: functional; outline: as §2
[4] = tested on: Rattus norvegicus; assay: Gastrointestinal toxicity in Wistar rat assessed ulcer index at 100 mg/kg, po after 17 hrs; assay type: organism-based; design: dose 100 mg/kg, route oral; conditions: in vivo
Outline: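 Adult Wistar rats (150–200 g), four groups of six, fasted 8 h before dosing. Vehicle control, ibuprofen 100 mg/kg, or conjugate at a dose molecularly equivalent to ibuprofen 100 mg/kg. Killed 17 h after dosing, with food and water ad libitum. Gastric mucosa examined with a 4× binocular magnifier. Lesions classed as large (>2 mm), small (1–2 mm) or punctiform (<1 mm) and scored. Index = treated mean score minus control mean score.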

[5] = Chemical stability assessed as hydrolysis in phosphate buffer at pH 7.4; assay type: physicochemical
Outline: (§3)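 Hydrolysis in HCl (pH 1.2) or phosphate (pH 7.4) buffer, 0.05 M total buffer, ionic strength held at 0.5 M with KCl, 37 °C. Released parent drug measured by UV in a chloroform extract. At pH 7.4, sampled at 0.5–10 h. pH 1.2 assay run 2 h. First-order k = 2.303/t·log(a/(a−x)), t in minutes; half-life derived. Mean of three sets.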

[6] = tested on: Mus musculus; assay: Analgesic activity in Swiss albino mouse assessed as protection against acetic acid-induced writhing at 21.15 mg/kg, po administered 3 hrs mins before acetic acid challenge relative to control; assay type: functional; outline: as §1
[7] = tested on: Rattus norvegicus; assay: Antiinflammatory activity in Wistar rat assessed as inhibition of carrageenan-induced paw edema at 21.15 mg/kg, po administered 30 mins before carrageenan challenge measured 3 hrs after post drug dose; assay type: functional; outline: as §2
[8] = Chemical stability assessed as hydrolysis in hydrochloric acid buffer at pH 1.2; assay type: physicochemical; outline: as §3
[9] = tested on: Rattus norvegicus; assay: Antiinflammatory activity in Wistar rat assessed as inhibition of carrageenan-induced paw edema at 21.15 mg/kg, po administered 30 mins before carrageenan challenge measured 24 hrs after post drug dose; assay type: functional; outline: as §2
[10] = tested on: Rattus norvegicus; assay: Antiinflammatory activity in Wistar rat assessed as inhibition of carrageenan-induced paw edema at 29.98 mg/kg, po administered 30 mins before carrageenan challenge measured 3 hrs after post drug dose; assay type: functional; outline: as §2
[11] = tested on: Mus musculus; assay: Analgesic activity in Swiss albino mouse assessed as protection against acetic acid-induced writhing at 29.98 mg/kg, po administered 3 hrs mins before acetic acid challenge relative to control; assay type: functional; outline: as §1
[12] = tested on: Rattus norvegicus; assay: Antiinflammatory activity in Wistar rat assessed as inhibition of carrageenan-induced paw edema at 29.98 mg/kg, po administered 30 mins before carrageenan challenge measured 24 hrs after post drug dose; assay type: functional; outline: as §2

Row | Structure (SMILES) | Activity [1] [%] | inhibition in vivo at 20 mg/kg [2] [%] | inhibition in vivo at 20 mg/kg [3] [%] | UI [4] | half-life [5] [h] | Activity [6] [%] | inhibition in vivo at 21.15 mg/kg [7] [%] | Stability [8] | inhibition in vivo at 21.15 mg/kg [9] [%] | inhibition in vivo at 29.98 mg/kg [10] [%] | Activity [11] [%] | inhibition in vivo at 29.98 mg/kg [12] [%]
1 | CC(C)Cc1ccc(C(C)C(=O)O)cc1 (stereo not given) [IBUPROFEN] | 23.42 | 52.1 | 35.6 | 13.51 |  |  |  |  |  |  |  | 
2 | CC(C)Cc1ccc(C(C)C(=O)NCCNC(=O)C(C)c2ccc(CC(C)C)cc2)cc1 (mixture of isomers) |  |  |  | 4.63 | 1.16 | 29.63 | 48 | Stable | 38 |  |  | 
3 | CC(C)Cc1ccc(C(C)C(=O)N(CCN(Cc2ccccc2)C(=O)C(C)c2ccc(CC(C)C)cc2)Cc2ccccc2)cc1 (mixture of isomers) |  |  |  |  | 1.38 |  |  | Stable |  | 53.5 | 35.84 | 32.4
